ChEMBL document CHEMBL2424622, “Development of amino-pyrimidine inhibitors of c-Jun N-terminal kinase (JNK): kinase profiling guided optimization of a 1,2,3-benzotriazole lead” (Bioorg Med Chem Lett, 2013)

What was measured:
[1] = biological target: Cyclin-dependent kinase 18 (Homo sapiens) (UniProt Q07002); assay: Competitive binding affinity to PCTK3 (unknown origin) at 10 uM in presence of ATP relative to control
[2] = biological target: Bone morphogenetic protein receptor type-1A (Homo sapiens) (UniProt P36894); assay: Competitive binding affinity to BMPR1A (unknown origin) at 10 uM in presence of ATP relative to control
Sequence of Bone morphogenetic protein receptor type-1A (Homo sapiens) (P36894 whole entry, canonical isoform): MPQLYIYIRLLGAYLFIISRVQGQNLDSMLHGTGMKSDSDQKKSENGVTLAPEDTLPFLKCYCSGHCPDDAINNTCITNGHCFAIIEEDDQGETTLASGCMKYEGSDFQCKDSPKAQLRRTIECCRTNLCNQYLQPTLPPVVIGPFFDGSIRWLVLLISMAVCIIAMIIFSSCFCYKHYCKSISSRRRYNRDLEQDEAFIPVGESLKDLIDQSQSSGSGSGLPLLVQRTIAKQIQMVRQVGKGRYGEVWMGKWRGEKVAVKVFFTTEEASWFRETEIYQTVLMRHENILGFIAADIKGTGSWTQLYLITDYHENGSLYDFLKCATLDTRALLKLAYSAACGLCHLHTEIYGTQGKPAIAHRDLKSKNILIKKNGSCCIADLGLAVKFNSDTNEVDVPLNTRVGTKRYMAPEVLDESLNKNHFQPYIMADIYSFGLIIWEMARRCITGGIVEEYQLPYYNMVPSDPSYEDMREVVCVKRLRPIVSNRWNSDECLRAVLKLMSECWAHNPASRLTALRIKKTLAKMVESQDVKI

[3] = biological target: Casein kinase I isoform delta (Homo sapiens) (UniProt P48730); assay: Competitive binding affinity to CSNK1D (unknown origin) at 10 uM in presence of ATP relative to control
Sequence of Casein kinase I isoform delta (Homo sapiens) (P48730 whole entry, looked up, canonical isoform): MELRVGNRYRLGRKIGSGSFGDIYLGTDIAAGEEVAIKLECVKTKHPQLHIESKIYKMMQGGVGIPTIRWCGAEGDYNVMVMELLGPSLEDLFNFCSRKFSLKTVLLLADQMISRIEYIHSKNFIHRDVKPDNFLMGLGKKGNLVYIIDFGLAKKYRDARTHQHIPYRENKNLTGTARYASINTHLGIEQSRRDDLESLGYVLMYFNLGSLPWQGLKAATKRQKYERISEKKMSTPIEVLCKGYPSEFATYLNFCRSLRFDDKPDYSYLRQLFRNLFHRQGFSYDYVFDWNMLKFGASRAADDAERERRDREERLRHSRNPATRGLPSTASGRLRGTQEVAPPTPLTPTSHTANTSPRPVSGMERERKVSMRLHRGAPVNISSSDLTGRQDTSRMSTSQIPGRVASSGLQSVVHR

[4] = biological target: T1, Serine/threonine-protein kinase 3 (Homo sapiens) (UniProt Q13188); assay: Competitive binding affinity to MST2 (unknown origin) at 10 uM in presence of ATP relative to control
T1 sequence (whole entry): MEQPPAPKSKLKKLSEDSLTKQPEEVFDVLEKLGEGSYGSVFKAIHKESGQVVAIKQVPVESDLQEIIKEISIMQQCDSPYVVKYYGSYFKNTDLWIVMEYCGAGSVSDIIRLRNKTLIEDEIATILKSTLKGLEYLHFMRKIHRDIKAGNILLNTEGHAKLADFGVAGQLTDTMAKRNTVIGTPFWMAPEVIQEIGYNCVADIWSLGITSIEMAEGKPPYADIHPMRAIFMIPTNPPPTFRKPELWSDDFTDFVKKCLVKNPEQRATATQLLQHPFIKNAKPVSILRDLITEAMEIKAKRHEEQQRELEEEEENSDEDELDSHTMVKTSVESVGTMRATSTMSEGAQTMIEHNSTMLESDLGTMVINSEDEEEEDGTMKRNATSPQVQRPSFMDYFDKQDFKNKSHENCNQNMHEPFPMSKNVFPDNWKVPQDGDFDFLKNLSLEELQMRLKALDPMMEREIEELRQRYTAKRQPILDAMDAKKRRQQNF

[5] = biological target: Phosphatidylinositol 4,5-bisphosphate 3-kinase catalytic subunit alpha isoform (Homo sapiens) (UniProt P42336); assay: Competitive binding affinity to PIK3CA (unknown origin) at 10 uM in presence of ATP relative to control
Sequence of Phosphatidylinositol 4,5-bisphosphate 3-kinase catalytic subunit alpha isoform (Homo sapiens) (P42336 whole entry, canonical isoform): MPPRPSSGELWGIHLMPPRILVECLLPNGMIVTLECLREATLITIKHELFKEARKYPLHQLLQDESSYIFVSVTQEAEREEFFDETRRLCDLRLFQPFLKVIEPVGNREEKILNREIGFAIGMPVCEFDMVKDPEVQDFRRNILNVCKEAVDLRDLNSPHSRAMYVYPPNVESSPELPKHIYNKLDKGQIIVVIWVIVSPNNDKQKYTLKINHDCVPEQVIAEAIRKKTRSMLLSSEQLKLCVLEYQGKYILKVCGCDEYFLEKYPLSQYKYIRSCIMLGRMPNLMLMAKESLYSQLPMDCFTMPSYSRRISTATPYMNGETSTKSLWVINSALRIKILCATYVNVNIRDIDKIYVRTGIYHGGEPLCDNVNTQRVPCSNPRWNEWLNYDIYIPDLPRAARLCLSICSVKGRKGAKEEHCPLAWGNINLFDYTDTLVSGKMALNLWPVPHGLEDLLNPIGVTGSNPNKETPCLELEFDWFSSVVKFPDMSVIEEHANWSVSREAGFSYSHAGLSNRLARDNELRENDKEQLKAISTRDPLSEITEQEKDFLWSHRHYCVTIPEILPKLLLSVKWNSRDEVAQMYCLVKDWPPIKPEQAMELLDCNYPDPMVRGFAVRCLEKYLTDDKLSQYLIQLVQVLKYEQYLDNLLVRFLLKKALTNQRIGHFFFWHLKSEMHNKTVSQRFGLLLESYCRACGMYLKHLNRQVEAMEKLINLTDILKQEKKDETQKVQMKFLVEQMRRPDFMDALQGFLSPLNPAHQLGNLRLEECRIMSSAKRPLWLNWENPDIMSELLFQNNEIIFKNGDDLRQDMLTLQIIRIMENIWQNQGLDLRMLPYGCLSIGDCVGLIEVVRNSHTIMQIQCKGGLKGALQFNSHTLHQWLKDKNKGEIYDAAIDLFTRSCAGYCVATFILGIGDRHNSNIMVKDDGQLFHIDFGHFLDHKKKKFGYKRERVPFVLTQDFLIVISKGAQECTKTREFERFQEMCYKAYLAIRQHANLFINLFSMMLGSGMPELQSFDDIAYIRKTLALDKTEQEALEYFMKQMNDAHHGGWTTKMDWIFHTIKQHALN

[6] = biological target: Dual specificity mitogen-activated protein kinase kinase 2 (Homo sapiens) (UniProt P36507); assay: Competitive binding affinity to MEK2 (unknown origin) at 10 uM in presence of ATP relative to control
Sequence of Dual specificity mitogen-activated protein kinase kinase 2 (Homo sapiens) (P36507 whole entry): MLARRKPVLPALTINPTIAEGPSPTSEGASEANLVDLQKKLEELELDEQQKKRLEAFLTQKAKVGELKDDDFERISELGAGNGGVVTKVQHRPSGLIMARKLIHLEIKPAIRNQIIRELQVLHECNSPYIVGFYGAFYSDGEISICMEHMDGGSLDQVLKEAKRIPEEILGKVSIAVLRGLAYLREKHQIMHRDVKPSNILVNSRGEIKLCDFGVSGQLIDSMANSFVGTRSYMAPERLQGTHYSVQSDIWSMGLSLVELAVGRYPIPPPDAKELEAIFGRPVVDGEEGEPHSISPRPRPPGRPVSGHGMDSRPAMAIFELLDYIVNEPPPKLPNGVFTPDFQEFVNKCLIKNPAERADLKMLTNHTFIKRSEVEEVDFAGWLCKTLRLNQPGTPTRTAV

[7] = biological target: T2, Tyrosine-protein kinase Mer (Homo sapiens) (UniProt Q12866); assay: Competitive binding affinity to MERTK (unknown origin) at 10 uM in presence of ATP relative to control
T2 sequence (whole entry): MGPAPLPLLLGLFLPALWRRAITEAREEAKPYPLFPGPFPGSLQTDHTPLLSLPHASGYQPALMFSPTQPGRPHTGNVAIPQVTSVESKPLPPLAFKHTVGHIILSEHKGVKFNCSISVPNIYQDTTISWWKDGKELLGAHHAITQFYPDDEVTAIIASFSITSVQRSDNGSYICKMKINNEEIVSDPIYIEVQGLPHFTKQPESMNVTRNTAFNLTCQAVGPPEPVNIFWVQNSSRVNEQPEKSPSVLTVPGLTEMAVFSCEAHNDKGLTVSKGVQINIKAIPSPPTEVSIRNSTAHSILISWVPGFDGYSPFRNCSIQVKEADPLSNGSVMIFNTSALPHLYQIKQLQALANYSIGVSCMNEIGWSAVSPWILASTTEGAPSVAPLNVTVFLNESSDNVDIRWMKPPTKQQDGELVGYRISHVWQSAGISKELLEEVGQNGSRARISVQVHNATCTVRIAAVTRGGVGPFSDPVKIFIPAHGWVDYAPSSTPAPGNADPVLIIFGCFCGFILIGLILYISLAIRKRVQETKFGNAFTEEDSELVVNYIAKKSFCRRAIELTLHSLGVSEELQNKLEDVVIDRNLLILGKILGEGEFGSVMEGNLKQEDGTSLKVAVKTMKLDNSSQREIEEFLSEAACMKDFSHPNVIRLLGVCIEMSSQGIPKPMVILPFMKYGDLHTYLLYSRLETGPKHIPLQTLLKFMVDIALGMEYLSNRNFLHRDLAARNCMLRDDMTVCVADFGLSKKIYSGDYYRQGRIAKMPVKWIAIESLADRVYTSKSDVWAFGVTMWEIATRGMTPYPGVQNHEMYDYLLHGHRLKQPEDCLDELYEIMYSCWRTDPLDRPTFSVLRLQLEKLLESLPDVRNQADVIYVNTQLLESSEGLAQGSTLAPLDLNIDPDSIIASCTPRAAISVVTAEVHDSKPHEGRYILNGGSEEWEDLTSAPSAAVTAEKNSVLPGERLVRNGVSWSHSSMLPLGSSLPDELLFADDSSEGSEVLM
Procedure, shortened: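 In vitro ATP-site competition binding assay across a diverse panel of 128 kinases, with compound tested at a single concentration. Kinase selectivity scores (S15) were calculated from the panel profiles.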

[8] = biological target: T3, Serine/threonine-protein kinase 17B (Homo sapiens) (UniProt O94768); assay: Competitive binding affinity to STK17B (unknown origin) at 10 uM in presence of ATP relative to control
T3 sequence (whole entry): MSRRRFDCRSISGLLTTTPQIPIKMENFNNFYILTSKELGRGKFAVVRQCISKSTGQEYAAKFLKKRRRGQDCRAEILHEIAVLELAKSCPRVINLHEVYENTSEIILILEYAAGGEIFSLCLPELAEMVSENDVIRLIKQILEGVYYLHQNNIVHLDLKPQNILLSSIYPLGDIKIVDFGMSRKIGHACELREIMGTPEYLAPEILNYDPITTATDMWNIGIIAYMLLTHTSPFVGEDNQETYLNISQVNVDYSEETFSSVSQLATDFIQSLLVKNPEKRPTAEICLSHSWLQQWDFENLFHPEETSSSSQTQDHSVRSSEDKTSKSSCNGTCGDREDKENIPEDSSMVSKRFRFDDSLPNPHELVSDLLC

Sequence of Cyclin-dependent kinase 18 (Homo sapiens) (Q07002 whole entry): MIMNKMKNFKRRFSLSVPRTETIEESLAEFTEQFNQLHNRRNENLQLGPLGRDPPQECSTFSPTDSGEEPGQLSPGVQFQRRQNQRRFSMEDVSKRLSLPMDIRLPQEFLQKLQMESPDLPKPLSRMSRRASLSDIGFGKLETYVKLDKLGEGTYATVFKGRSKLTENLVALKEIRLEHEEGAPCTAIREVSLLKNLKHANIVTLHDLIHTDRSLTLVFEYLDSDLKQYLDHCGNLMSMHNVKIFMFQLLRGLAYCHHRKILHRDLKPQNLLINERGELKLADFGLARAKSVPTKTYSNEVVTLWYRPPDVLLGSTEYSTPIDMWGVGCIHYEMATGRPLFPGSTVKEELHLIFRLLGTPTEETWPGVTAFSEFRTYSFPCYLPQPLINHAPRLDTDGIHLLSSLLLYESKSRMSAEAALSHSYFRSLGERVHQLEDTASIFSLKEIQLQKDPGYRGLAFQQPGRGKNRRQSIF

| inhibition [1] [%] | inhibition [2] [%] | inhibition [3] [%] | inhibition [4] [%] | inhibition [5] [%] | inhibition [6] [%] | inhibition [7] [%] | inhibition [8] [%] | SMILES |
| --- | --- | --- | --- | --- | --- | --- | --- | --- |
| – | – | – | – | – | – | – | 92 | N[C@H]1CC[C@H](Nc2nccc(-n3nnc4ccccc43)n2)CC1 |
| < 50 | < 50 | 100 | 95 | 84 | < 50 | < 50 | – | O[C@H]1CC[C@H](Nc2nccc(-n3nnc4ccccc43)n2)CC1 |

More lines, now with the values behind:

| SMILES | inhibition [1] [%] | inhibition [2] [%] | inhibition [3] [%] | inhibition [4] [%] | inhibition [5] [%] | inhibition [6] [%] | inhibition [7] [%] | inhibition [8] [%] |
| --- | --- | --- | --- | --- | --- | --- | --- | --- |
| O[C@H]1CC[C@H](Nc2nccc(-n3ncc4ccccc43)n2)CC1 | < 50 | < 50 | 96 | 81 | 78 | < 50 | 92 | – |
| O[C@H]1CC[C@H](Nc2nccc(-n3ccc4ccccc43)n2)CC1 | < 50 | < 50 | 91 | < 50 | < 50 | < 50 | < 50 | – |
| O=C([C@H]1CC[C@H](Nc2nccc(-n3nnc4ccccc43)n2)CC1)N1CCOCC1 | – | – | – | – | – | – | – | < 50 |
| O[C@H]1CC[C@H](Nc2nccc(-c3n[nH]c4ccccc34)n2)CC1 | – | < 50 | 100 | – | – | – | 100 | 99 |
